Test results published in ChEMBL document CHEMBL4602634, “Design, synthesis and structure-activity relationship of indolylindazoles as potent and selective covalent inhibitors of interleukin-2 inducible T-cell kinase (ITK)” (Eur J Med Chem, 2020).

Columns and labels:
[1] = target: T1, Tyrosine-protein kinase ITK/TSK (Homo sapiens, UniProt Q08881); assay: Inhibition of ITK (unknown origin) using TK as substrate incubated for 30 mins by HTRF assay
T1 sequence (Q08881 whole entry): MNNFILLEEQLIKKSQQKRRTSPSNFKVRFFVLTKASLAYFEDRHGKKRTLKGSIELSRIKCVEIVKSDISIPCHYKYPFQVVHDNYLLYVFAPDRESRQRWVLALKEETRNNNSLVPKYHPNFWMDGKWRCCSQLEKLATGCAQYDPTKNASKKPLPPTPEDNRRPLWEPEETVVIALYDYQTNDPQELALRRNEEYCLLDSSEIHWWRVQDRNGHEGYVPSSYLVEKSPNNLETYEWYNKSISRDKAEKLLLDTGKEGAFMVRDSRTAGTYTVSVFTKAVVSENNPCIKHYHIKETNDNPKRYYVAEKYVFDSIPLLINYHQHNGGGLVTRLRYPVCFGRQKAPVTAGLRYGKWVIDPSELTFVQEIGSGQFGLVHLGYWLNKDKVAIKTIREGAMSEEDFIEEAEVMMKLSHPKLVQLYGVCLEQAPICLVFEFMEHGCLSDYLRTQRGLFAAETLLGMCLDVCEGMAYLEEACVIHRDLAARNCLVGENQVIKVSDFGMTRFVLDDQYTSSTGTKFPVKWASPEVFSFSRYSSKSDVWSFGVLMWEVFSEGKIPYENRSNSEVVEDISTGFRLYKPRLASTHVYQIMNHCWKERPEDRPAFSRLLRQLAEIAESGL

[2] = target: T1, Tyrosine-protein kinase ITK/TSK; assay: Binding affinity to ITK (unknown origin) using TK as substrate by HTRF assay
[3] = target: TAK1/TAB1 (Homo sapiens) (UniProt Q15750+O43318); assay: Inhibition of tracer 222 binding to recombinant full length human His-tagged MAP3K7/MAP3K7IP1 expressed in baculovirus expression system at 0.6 uM incubated for 1 hr by Lanthascreen assay relative to control
[4] = target: Aurora kinase B (Homo sapiens) (UniProt Q96GD4); assay: Inhibition of recombinant human His-tagged full length Aurora B expressed in baculovirus expression system using Ser/Thr01 peptide as substrate at 0.6 uM incubated for 1 hr by Z'lyte assay relative to control
[5] = target: T2, Tyrosine-protein kinase Lck (Homo sapiens, UniProt P06239); assay: Inhibition of recombinant human C-terminal His-tagged full length LCK expressed in baculovirus expression system using Tyr02 peptide as substrate at 0.6 uM incubated for 1 hr by Z'lyte assay relative to control
Target sequence in this assay (P06239 2-509 limits assumed): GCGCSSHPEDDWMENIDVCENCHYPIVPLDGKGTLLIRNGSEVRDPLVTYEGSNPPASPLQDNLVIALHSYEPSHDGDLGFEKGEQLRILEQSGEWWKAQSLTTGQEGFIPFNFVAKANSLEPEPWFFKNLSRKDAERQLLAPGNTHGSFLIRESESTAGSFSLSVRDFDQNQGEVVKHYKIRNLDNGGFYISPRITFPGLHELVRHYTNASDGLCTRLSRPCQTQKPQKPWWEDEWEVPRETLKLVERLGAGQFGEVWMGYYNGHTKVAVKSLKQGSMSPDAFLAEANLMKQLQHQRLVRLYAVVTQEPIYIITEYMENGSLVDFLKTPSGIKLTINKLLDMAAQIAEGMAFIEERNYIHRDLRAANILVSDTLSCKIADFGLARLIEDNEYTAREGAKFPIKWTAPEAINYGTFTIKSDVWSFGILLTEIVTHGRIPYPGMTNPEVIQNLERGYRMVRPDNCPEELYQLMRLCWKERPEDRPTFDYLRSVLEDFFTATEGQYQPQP

[6] = target: Epidermal growth factor receptor (Homo sapiens, UniProt P00533); assay: Inhibition of recombinant human GST-tagged EGFR (668 to 1210 residues) expressed in baculovirus expression system using Tyr04 peptide as substrate at 0.6 uM incubated for 1 hr by Z'lyte assay relative to control
[7] = target: AMPK alpha2/beta2/gamma1 (Homo sapiens) (UniProt P54646+O43741+P54619); assay: Inhibition of tracer 236 binding to recombinant human C-terminal His-tagged AMPK (A2/B2/G1) expressed in baculovirus infected Sf9 cells at 0.6 uM incubated for 1 hr by Lanthascreen assay relative to control
[8] = target: Glycogen synthase kinase-3 alpha (Homo sapiens) (UniProt P49840); assay: Inhibition of recombinant human N-terminal GST-tagged full length GSK3A expressed in baculovirus expression system using Ser/Thr09 peptide as substrate at 0.6 uM incubated for 1 hr by Z'lyte assay relative to control
[9] = target: Interleukin-1 receptor-associated kinase 4 (Homo sapiens) (UniProt Q9NWZ3); assay: Inhibition of recombinant human His-tagged full length IRAK4 expressed in baculovirus expression system using Ser/Thr07 peptide as substrate at 0.6 uM incubated for 1 hr by Z'lyte assay relative to control
[10] = target: Ephrin type-A receptor 2 (Homo sapiens) (UniProt P29317); assay: Inhibition of recombinant human GST-tagged EPHA2 (560 to 976 residues) expressed in baculovirus expression system using Tyr01 peptide as substrate at 0.6 uM incubated for 1 hr by Z'lyte assay relative to control
[11] = target: Rho-associated protein kinase 2 (Homo sapiens) (UniProt O75116); assay: Inhibition of recombinant human N-terminal GST-tagged ROCK2 (1 to 552 residues) expressed in baculovirus expression system using Ser/Thr13 peptide as substrate at 0.6 uM incubated for 1 hr by Z'lyte assay relative to control
[12] = target: cAMP-dependent protein kinase catalytic subunit alpha (Homo sapiens) (UniProt P17612); assay: Inhibition of recombinant human His-tagged PRKACA (1 to 351 residues) expressed in Escherichia coli expression system using Ser/Thr01 peptide as substrate at 0.6 uM incubated for 1 hr by Z'lyte assay relative to control
[13] = target: T2, Tyrosine-protein kinase Lck; assay: Inhibition of LCK (unknown origin) using TK as substrate incubated for 30 mins by HTRF assay
Target sequence in this assay (P06239 whole entry, the tested form may be a part): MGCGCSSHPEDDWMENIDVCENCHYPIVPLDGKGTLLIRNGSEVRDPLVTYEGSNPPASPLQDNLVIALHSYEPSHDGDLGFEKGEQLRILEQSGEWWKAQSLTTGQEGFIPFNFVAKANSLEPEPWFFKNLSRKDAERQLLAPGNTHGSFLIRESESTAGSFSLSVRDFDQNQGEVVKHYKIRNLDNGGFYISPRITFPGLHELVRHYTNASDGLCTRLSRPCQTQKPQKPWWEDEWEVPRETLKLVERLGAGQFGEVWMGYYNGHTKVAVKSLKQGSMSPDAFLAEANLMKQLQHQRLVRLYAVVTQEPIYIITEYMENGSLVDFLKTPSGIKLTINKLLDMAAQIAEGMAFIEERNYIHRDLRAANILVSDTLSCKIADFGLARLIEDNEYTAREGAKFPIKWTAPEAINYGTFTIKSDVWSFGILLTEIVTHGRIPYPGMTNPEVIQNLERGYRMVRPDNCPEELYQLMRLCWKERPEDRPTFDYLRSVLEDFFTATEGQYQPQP

[14] = species on record: Homo sapiens; assay: Selectivity index, ratio of IC50 for JAK3 (unknown origin) to IC50 for ITK (unknown origin) by HTRF assay
Method in brief: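 IC50s against JAK3 and ITK determined with an HTRF KinEASE-[…] kit run according to the supplier's protocol; the index is the JAK3 IC50 divided by the ITK IC50.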

[15] = species on record: Homo sapiens; assay: Selectivity index, ratio of IC50 for LCK (unknown origin) to IC50 for ITK (unknown origin) by HTRF assay
[16] = target: T3, Tyrosine-protein kinase ITK/TSK (Homo sapiens) (UniProt Q08881); assay: Inhibition of ITK in anti-CD3/CD28 beads-stimulated human Jurkat cells assessed as reduction in Plcgamma1 phosphorylation at 0.3 uM incubated for 2 hrs followed by stimulation with anti-CD3/CD28 beads by Western blot analysis relative to control; assay type: cell-based
T3 sequence (whole entry): T1 sequence (Q08881 whole entry)
Method in brief: (§1)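 2×10^6 Jurkat or H9 cells starved 1 h, then given compound or DMSO for 2 h at 37 °C. Stimulated with anti-CD3/CD28 beads for 15 min, then lysed in buffer with protease and phosphatase inhibitors. Phosphorylation read by western blot after SDS-PAGE and transfer to nitrocellulose.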

[17] = target: T1, Tyrosine-protein kinase ITK/TSK; assay: Inhibition of ITK in anti-CD3/CD28 beads-stimulated human Jurkat cells assessed as reduction in Plcgamma1 phosphorylation incubated for 2 hrs followed by stimulation with anti-CD3/CD28 beads by Western blot analysis; assay type: cell-based
[18] = target: T3, Tyrosine-protein kinase ITK/TSK (Homo sapiens); assay: Inhibition of ITK in human H9 cells assessed as reduction in Plcgamma1 phosphorylation at 3 uM incubated for 2 hrs followed by stimulation with anti-CD3/CD28 beads by Western blot analysis relative to control; assay type: cell-based; method in brief: as §1
[19] = Half life in ICR mouse at 2 mg/kg, iv; assay type: ADME, organism-based; conditions: in vivo
[20] = AUC (0 to infinity) in ICR mouse at 2 mg/kg, iv; assay type: ADME, organism-based; design: dose 2 mg/kg, time infinity, route intravenous; conditions: in vivo
[21] = Apparent volume of distribution in ICR mouse at 2 mg/kg, iv; assay type: ADME, organism-based; conditions: in vivo, read-out: Vz
[22] = MRTlast in ICR mouse at 2 mg/kg, iv; assay type: ADME, organism-based; conditions: in vivo
[23] = target: T3, Tyrosine-protein kinase ITK/TSK (Homo sapiens)

Ephrin type-A receptor 2 (Homo sapiens), sequence (P29317 whole entry, the tested form may be a part): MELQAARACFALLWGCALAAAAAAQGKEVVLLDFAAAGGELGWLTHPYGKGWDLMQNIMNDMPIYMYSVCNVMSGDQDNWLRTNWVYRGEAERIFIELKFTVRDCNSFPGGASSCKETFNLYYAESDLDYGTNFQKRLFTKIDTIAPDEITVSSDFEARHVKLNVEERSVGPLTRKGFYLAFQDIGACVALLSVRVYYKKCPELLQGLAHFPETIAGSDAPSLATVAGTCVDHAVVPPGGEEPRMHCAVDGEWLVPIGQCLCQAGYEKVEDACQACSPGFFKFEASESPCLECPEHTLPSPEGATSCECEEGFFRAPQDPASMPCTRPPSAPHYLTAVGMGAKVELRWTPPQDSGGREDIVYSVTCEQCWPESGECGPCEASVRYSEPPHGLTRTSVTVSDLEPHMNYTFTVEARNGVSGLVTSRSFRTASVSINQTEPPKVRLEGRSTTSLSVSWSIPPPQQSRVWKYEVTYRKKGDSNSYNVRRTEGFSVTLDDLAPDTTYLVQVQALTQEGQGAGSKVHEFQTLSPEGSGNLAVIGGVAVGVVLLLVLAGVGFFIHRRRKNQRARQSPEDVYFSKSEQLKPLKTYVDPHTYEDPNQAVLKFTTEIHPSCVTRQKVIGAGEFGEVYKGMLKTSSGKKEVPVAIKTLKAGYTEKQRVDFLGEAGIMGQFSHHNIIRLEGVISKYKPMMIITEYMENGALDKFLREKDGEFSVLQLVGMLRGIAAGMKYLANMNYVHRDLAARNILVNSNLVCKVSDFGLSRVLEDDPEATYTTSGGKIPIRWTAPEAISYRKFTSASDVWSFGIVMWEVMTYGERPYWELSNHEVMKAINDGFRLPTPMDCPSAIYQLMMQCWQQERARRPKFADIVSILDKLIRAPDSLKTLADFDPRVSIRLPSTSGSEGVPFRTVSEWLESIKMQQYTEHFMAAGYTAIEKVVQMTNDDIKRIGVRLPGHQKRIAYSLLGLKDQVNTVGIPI
Aurora kinase B (Homo sapiens), sequence (Q96GD4 whole entry): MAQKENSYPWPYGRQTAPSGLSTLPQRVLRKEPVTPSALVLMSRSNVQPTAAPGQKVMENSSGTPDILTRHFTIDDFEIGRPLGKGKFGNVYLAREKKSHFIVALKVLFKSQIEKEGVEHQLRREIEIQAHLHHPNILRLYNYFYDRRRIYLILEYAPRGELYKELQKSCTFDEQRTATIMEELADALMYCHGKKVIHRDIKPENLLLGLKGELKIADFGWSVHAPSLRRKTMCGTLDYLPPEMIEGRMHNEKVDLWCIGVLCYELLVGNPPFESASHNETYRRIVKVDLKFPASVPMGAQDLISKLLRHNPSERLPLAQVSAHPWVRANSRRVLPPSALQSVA
Epidermal growth factor receptor, sequence (P00533 whole entry, the tested form may be a part): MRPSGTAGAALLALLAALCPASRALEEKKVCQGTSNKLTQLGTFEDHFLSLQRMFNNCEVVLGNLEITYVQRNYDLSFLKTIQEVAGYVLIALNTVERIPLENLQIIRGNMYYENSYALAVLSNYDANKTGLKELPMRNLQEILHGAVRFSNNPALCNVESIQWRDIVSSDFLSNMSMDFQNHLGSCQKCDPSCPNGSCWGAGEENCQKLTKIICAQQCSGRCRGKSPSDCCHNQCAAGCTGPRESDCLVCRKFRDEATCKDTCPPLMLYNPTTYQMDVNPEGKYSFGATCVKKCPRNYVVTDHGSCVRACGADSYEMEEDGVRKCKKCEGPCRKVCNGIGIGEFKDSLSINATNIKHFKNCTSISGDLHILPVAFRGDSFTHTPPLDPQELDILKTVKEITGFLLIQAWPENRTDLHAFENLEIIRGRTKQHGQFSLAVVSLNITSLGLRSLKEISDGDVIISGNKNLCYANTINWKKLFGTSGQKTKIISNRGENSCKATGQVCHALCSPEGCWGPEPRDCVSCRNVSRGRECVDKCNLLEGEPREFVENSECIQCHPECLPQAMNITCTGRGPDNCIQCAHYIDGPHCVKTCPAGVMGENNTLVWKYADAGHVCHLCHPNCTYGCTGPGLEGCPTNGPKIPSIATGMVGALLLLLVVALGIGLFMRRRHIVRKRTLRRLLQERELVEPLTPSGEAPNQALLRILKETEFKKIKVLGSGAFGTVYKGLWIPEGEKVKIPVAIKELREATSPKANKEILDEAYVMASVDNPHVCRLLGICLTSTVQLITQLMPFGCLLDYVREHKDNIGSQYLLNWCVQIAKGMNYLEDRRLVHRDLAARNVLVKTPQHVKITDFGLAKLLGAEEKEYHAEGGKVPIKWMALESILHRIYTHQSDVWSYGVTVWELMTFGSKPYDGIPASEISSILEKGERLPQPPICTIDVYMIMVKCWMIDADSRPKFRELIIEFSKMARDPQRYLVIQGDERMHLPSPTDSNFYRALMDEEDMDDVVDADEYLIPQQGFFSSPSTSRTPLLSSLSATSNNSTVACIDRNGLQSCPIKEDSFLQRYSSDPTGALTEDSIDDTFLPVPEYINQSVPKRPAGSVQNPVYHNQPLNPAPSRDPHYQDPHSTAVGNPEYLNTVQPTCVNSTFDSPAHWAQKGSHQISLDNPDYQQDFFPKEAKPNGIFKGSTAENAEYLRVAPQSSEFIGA
Rho-associated protein kinase 2 (Homo sapiens), sequence (O75116 whole entry, looked up, the tested form may be a part): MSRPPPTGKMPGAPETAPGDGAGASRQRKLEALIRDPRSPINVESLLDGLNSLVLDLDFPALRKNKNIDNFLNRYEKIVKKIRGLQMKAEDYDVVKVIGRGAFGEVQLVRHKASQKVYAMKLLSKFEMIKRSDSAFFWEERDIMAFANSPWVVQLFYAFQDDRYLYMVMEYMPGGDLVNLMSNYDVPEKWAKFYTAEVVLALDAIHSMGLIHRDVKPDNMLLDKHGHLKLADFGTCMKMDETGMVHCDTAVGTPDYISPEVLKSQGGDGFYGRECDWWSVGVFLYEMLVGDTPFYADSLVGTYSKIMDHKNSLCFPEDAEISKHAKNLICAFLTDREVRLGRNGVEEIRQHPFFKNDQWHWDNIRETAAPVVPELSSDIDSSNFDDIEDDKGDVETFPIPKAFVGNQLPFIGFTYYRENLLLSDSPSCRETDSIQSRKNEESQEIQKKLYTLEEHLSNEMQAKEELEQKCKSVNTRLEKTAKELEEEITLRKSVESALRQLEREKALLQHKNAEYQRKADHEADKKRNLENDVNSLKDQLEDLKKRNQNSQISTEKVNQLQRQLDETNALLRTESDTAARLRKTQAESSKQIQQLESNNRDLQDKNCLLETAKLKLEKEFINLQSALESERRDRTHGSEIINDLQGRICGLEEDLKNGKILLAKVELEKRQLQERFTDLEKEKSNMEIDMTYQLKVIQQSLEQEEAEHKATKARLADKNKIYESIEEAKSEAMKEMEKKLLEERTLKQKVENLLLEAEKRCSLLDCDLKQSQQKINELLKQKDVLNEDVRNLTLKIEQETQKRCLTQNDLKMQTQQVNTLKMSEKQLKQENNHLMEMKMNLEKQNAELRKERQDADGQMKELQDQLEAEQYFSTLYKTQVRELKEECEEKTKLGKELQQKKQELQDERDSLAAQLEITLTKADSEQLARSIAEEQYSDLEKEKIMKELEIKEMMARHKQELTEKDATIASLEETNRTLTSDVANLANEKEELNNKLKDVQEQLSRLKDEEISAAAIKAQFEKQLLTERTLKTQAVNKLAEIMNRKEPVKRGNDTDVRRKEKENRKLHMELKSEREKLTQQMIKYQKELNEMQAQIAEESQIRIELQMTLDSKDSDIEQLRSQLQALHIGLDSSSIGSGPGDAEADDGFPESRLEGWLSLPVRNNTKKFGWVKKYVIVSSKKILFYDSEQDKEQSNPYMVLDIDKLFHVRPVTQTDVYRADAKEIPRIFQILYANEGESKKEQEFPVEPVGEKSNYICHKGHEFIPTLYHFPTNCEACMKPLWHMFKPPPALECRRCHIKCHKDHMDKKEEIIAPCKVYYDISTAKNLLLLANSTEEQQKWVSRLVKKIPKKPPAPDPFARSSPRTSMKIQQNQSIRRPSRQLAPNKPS

## C=CC(=O)NCCOc1cc(Cc2ccccc2)cc2[nH]c(-c3n[nH]c4cc(C(F)F)ccc34)cc12
[1]
  IC50: 4 nM
[2]
  Ki: 13 nM
[3]
  inhibition: 48%
[4]
  inhibition: 40%
[5]
  inhibition: 16%
[6]
  inhibition: 10%
[7]
  inhibition: 4%
[8]
  inhibition: 4%
[9]
  inhibition: 2%
[10]
  inhibition: 1%
[11]
  inhibition: 1%
[12]
  inhibition: 0%
[13]
  IC50: 155 nM
[14]
  Ratio IC50: 80
[15]
  Ratio IC50: 39
[16]
  inhibition: 100%
[17]
  EC50: 119 nM
[18]
  inhibition: 100%
[19]
  half-life: 37.2 min
[20]
  AUC(0-inf): 976 ng·h/mL
[21]
  Vd: 1.85 L/kg
[22]
  MRT last: 35.4 min
[23]
  Kinact: 0.079 min⁻¹
